Rows were chosen to be rich in hits. Some 9.5% of all compounds tested hit in one or more screens of this group.
mHtt clearance: compounds clearing mutant huntingtin protein. HeLa Exon1htt(103Q)mCFP, aggregate imaging; zero = plate's median compound well. inhibition, % at 1.5 µM. hit rate 0.42% among 47,000. AID 853;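 active = inhibition of aggregate fluorescence above about 70%, also judged a hit by eye on the cell image, limit read from the data, passing the limit was not always enough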;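 also: cells exposed to compound for three days before fixation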
D1 mod: D1 dopamine receptor (human) allosteric modulation. hit rate 5.9% among 58,000. B-score at 10 µM. HEK293 D1, CRE-luciferase, dopamine EC30 potentiation; actives deviate in either direction. AID 641. P21728;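 active = luminescence count or its row- and column-corrected plate score outside the 99.7% band of the plate's sample wells, on either side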
HEK293 NFkB inh: lowers PMA/ionomycin-induced NF-kB signal in HEK293 cells | HEK-293 NF-kB luciferase reporter, luminescence | inhibition, % at 3 µM | hit rate 0.21% among 62,000 | AID 465;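 active = inhibition above the mean of all tested compounds plus 3 SD, cut at about 40% in these data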;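 also: 0% = stimulated DMSO wells and 100% = 10 µM reference inhibitor 5653914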
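Signal: luciferase luminescence; Material: HEK-293 cells with stable firefly luciferase reporter driven by four HIV NF-kB elements; Probe or stimulus: PMA with ionomycin; Replication: tested once; Times: 1 h compound pretreatment, then 16 h stimulation at 37 °C, 5% CO2; Benchmarks: DMSO and 10 µM reference inhibitor; Evaluation: per-plate % inhibition versus controls.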
Jurkat viability: cytotoxicity toward Jurkat cells; Jurkat E6.1 viability, ATP luminescence, 48 h; inhibition, % at 4 µM; hit rate 1.2% among 56,000;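 active = inhibition above the mean inhibition of all tested compounds plus 3 SD, cut at about 28% in these data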
M1 ag: activates the M1 muscarinic receptor. CHO-M1 cells, Fluo-4 calcium fluorescence, agonist mode; active compounds read high. B-score at 10 µM. hit rate 3% among 64,000. AID 626;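 active = fluorescence rise, raw or as B-score row- and column-corrected plate score, outside the 99.7% band of its plate's samples, either direction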
M1 antagonist: M1 muscarinic receptor (rat) antagonism; AID 628; B-score at 10 µM; P08482; hit rate 3.4% among 64,000; CHO-M1 cells, Fluo-4 calcium, ACh EC80 antagonist mode; active compounds read low;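 active = calcium fluorescence response, raw or row-and-column corrected B-score, differing from the plate sample mean either way at a set confidence level, mostly lower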
Target sequence (P08482 whole entry, looked up): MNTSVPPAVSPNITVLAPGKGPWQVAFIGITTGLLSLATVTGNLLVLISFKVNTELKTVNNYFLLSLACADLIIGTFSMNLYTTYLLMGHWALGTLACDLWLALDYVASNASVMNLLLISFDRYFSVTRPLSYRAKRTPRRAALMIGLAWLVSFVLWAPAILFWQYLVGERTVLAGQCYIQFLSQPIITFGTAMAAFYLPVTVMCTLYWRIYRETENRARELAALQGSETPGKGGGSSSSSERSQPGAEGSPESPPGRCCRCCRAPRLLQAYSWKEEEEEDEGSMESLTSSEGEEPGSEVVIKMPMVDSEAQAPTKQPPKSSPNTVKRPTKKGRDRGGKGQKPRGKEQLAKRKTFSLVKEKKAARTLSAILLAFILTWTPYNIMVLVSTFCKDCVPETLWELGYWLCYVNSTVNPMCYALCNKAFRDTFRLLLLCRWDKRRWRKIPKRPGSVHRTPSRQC
D1 mod confirm: confirmation of human D1 dopamine receptor allosteric modulators; shares compounds with D1 mod; HEK293 D1 CRE-luciferase, dopamine EC30 potentiation; active compounds read high; luminescence at 10 µM; hit rate 88% among 2,200; AID 642;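 active = luminescence in either of two replicates above the same-plate mean plus 3 SD of the low-dose dopamine control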
D1 ag no DA: activates D1 CRE-luciferase signal without dopamine present | shares compounds with D1 mod | HEK293 D1 CRE-luciferase, luminescence, no dopamine; active compounds read high | hit rate 0.8% among 1,900 | luminescence at 10 µM | AID 646; in the data active = luminescence above about 3900
Isoprot counter: alters isoproterenol CRE-luciferase response in HEK293 cells; hit rate 63% among 2,200; luminescence at 10 µM; shares compounds with D1 mod; AID 647; HEK293 D1 CRE-luciferase, isoproterenol EC30 counter-screen; active compounds read high;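 active = luminescence in either replicate above plate mean of wells with a partly effective reference agonist dose plus 3 SD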;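 also: isoproterenol raises cAMP through native beta-adrenoceptor Gs so signal bypasses D1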
Active calls of the source: *; i = inactive; nt = no result given.

SMILES	mHtt clearance	D1 mod	HEK293 NFkB inh	Jurkat viability	M1 ag	M1 antagonist	D1 mod confirm	D1 ag no DA	Isoprot counter
CSc1nc(-c2ccco2)nn1S(=O)(=O)c1ccccc1	23	6.6*	16	-4	0.012	-0.34	19196*	1648	4776*
COC(=O)C(C#N)c1nc2ccccc2nc1N1CCCC1 (stereo unspecified)	nt	5.5*	-3	-3	-0.018	0.7	9832*	nt	2676*
COC(=O)CSc1nc(C)cc(Oc2ccccc2)n1	nt	12*	18	9	-0.51	0.0019	13148*	nt	3404*
Cc1cc(C)n(-c2nnc3n2N=C(c2ccccc2)CS3)n1	42	0.72	-11	8	-0.33	0.59	nt	nt	nt
c1ccc2c(N3CCCCC3)nc(N3CCCCC3)nc2c1	nt	nt	nt	nt	0.0025	-1.1	nt	nt	nt
CCc1nc(N2CCOCC2)c(C#N)c2c1COC(C)(C)C2	nt	5.6*	20	2	0.0083	0.58	15288*	nt	3408*
CCOC(=O)N1CCC(N2Cc3cccc(C(=O)NC(C)c4ccc5c(c4)OCCO5)c3C2=O)CC1 (stereo unspecified)	nt	2.4*	15	4	0.23	-0.63	8332*	1632	3336
CC1=C(C(=O)Nc2ccc(Br)cc2)C(c2ccco2)NC(=O)N1 (stereo unspecified)	4	nt	nt	nt	nt	nt	nt	nt	nt
CC1(C)CC(=O)c2cnc(N)nc2C1	-33	nt	nt	nt	nt	nt	nt	nt	nt
Cc1cc(C(=O)N2CCc3ccccc32)n(-c2ccccc2)n1	nt	5.8*	16	9	1.2	1.2	10356*	1556	3612*
CSC1=NC(NCCCO)c2c(sc3c2CC(C)(C)OC3)N1 (stereo unspecified)	13	3.9*	8	5	1.6	-0.38	11400*	1504	2884
CC1CCN(c2nc3c(c(=O)[nH]c(=O)n3C)n2Cc2ccccc2)CC1	i	7.9*	18	2	0.37	-0.41	16032*	1452	3620*
Nn1c(SCC(=O)Nc2ccc(F)cc2)nnc1-c1cccnc1	33	-0.81	11	-2	0.41	-0.19	nt	nt	nt
COc1ccc(Cl)cc1C(=O)CSc1nnnn1C1CCCC1	30	2.8*	-3	4	-0.16	-1.2	6668*	1592	2692
CCOC(=O)c1cc(-c2ccc(N)cc2)sc1N	10	10*	-32	1	0.17	-0.33	21552*	1580	3604*
O=S(=O)(NCc1ccc2c(c1)OCO2)c1cnc[nH]1	-30	0.017	13	2	-0.65	-0.43	nt	nt	nt
Nc1nc(Nc2cccc(C(F)(F)F)c2)nc(C(F)(F)F)n1	-13	8*	-1	-1	-0.42	-0.45	15108*	1664	3868*
CNC(=O)CN(c1ccc(C(C)C)cc1)S(C)(=O)=O	44	0.77	nt	nt	0.59	-0.00053	nt	nt	nt
CCOC(=O)c1ccc(NC(=O)CSc2nnc(CNc3ccc(OC)cc3)n2C)cc1	5	-0.24	5	-3	0.083	-1.9	nt	nt	nt
C=CCN1C(=O)c2oc3ccccc3c(=O)c2C1c1ccc(O)c(OC)c1 (stereo unspecified)	nt	8.1*	22	-2	-0.67	-0.2	10008*	nt	3668
CCOC(=O)C1CSC(CC(=O)Nc2ccc(Cl)c(Cl)c2)C(=O)N1 (stereo unspecified)	-3	nt	nt	nt	nt	nt	nt	nt	nt
CCOCCCNC(=O)c1cc2c(-c3ccc(Cl)cc3)nn(C)c2s1	17	0.18	9	5	-0.15	0.58	nt	nt	nt
Fc1ccc(COc2ccc(/C=N/n3cnnc3)cc2)cc1	-17	-2.8	22	7	1.8	1.4	nt	nt	nt
Cc1cc(C)c2nc(SCCc3ccccc3)nc(C)c2c1	37	nt	nt	nt	nt	nt	nt	nt	nt
CCCS(=O)(=O)N1CCC(C(=O)NCCN(C)Cc2ccccc2)CC1	nt	2.6*	-2	-8	-1.1	-0.31	5744	1548	2252
SMILES	mHtt clearance	D1 mod	HEK293 NFkB inh	Jurkat viability	M1 ag	M1 antagonist	D1 mod confirm	D1 ag no DA	Isoprot counter
CC(=NCc1cccnc1)C1=C(O)c2ccccc2C1=O	nt	3*	18	4	-0.071	-0.26	5700*	2088	2512
CCN1C(=O)c2ccc(-c3nc4ccccc4c(=O)o3)cc2C1=O	nt	-0.98	-10	-10	-0.39	-0.00093	nt	nt	nt
c1coc(CNc2nc3nonc3nc2NCc2ccco2)c1	nt	-0.84	-3	9	-0.023	-0.035	nt	nt	nt
CCSc1nncn1/N=C/c1ccc(OC)c(OC)c1	nt	8.3*	7	-8	1.4	1.9	15592*	1796	7020*
Cc1nn2cc(-c3ccc(Cl)cc3)nc2s1	18	nt	-32	6	nt	nt	nt	nt	nt
COc1cccc(-n2c(SC3CCOC3=O)nc3ccccc3c2=O)c1 (stereo unspecified)	0	13*	11	-1	-0.14	-0.21	13364*	1604	4456*
Cn1c(CCCNC(=O)c2cccs2)nc2ccccc21	37	-2.2	0	-2	-0.24	0.015	nt	nt	nt
CC(C)Nc1nc(NC(C)C)nc(N(C)C(N)=O)n1	8	7.7*	6	-4	-0.33	1.6	17056*	1584	3744*
Cc1cc(C)n(-c2nc3ccccc3c(=O)n2OCC(=O)N(C)C)n1	nt	0.11	2	0	-1.1	0.044	nt	nt	nt
COc1ccc(C2=CC(c3ccc(OC)c(OC)c3)n3nnnc3N2)c(OC)c1 (stereo unspecified)	nt	9.3*	4	4	0.95	0.73	15796*	2008	12912*
Cc1cc(-c2ccco2)n(-c2ccccc2)n1	nt	5.9*	8	-2	-1.8	-0.48	13928*	1688	3296*
C/C=C/Cn1c(SCc2ccc(Cl)cc2)nc2c1c(=O)[nH]c(=O)n2C	-32	7.3*	7	6	0.75	-0.22	13964*	1680	5136*
CCn1c(=NC(=O)CN2C(=O)CCC2=O)sc2c(OC)ccc(OC)c21	nt	5.4*	-2	-4	-0.28	0.061	11544*	nt	2636
CCOC(=O)Cn1c2ccccc2c2nc3ccccc3nc21	34	4.8*	2	-9	0.0065	-0.24	14192*	1640	2880
O=C(Nc1ccccc1Oc1ccccc1)C1CC1	nt	0.61	10	-3	0.25	0.49	nt	nt	nt
CCOC(=O)C1CCCN(C(=O)CN2C(=O)C(CC)Oc3ccc(C)cc32)C1 (stereo unspecified)	nt	0.2	-2	-4	-0.49	0.28	nt	nt	nt
CCCCC(c1nnnn1CCOC)N1CCN(c2cccc(OC)c2)CC1 (stereo unspecified)	nt	-0.081	20	0	-0.088	0.45	nt	nt	nt
COc1cccc(N2C(=O)C3CCCN3C2c2ccc(Cl)cc2)c1 (stereo unspecified)	nt	0.0097	13	-4	-0.65	-0.72	nt	nt	nt
CCSc1nc2c(c(=O)n1CC)SC(C)C2 (stereo unspecified)	nt	5.5*	7	-9	0.1	0.6	12712*	1732	3016
COc1cccc(OCC(=O)Nc2c(C(=O)Nc3ccc(OC)cc3OC)oc3ccccc23)c1	nt	-1.7	8	-5	-0.59	-0.38	nt	nt	nt
CCOC(=O)c1cnc(-n2nc(C)cc2C)nc1NC(C)c1ccccc1 (stereo unspecified)	nt	8.3*	20	0	-0.85	-1.2	9080*	1572	3472*
